Activity calls are given as the source filed them. The calls are words filed in the database; no cut-off is given here.
Legend:
[1] = target: T1, Urotensin-2 receptor (Homo sapiens, UniProt Q9UKP6); assay: Displacement of [125I]urotensin 2 from human UT receptor expressed in CHO-K1 cells; format: cell-based
T1 sequence (Q9UKP6 whole entry): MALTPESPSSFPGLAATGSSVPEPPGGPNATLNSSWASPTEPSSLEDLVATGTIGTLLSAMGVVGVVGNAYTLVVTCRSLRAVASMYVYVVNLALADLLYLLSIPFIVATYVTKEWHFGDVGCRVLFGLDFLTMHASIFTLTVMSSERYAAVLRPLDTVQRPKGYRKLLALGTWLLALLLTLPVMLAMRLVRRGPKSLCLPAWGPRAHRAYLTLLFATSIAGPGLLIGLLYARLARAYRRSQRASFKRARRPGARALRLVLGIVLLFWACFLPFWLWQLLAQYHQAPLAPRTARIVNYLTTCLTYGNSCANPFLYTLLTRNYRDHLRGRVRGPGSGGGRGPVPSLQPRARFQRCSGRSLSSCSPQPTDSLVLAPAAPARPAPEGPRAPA

[2] = organism: Rattus norvegicus; assay: Maximum contractile response of thoracic aorta in albino Wistar rat after 30 min; format: functional; conditions: for EC50: 0.5 h
[3] = target: T2, Urotensin-2 receptor (Rattus norvegicus, UniProt P49684); assay: Antagonist activity at rat UT receptor; format: functional; conditions: read-out: pA2 (converted)
T2 sequence (P49684 whole entry): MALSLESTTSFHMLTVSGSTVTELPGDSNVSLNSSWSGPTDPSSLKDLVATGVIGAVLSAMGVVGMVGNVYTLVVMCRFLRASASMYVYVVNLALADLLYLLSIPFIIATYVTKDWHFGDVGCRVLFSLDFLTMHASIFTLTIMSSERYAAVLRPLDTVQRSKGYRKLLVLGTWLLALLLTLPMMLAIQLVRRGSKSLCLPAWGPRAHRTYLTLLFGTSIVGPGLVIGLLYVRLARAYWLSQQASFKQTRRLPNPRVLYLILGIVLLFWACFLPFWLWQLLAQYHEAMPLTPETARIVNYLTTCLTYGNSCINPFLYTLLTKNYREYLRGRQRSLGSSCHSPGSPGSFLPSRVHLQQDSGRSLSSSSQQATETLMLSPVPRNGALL
In short: (§1)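 The control strip received cumulative hU-II. The test strip received the antagonist for 30 min, then cumulative hU-II. KCl 80 mM at the end gave the maximal contraction. pK_B = log(dose ratio − 1) − log[antagonist], slope assumed −1.0, averaged over individual values. Competition was checked by Schild plot.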

[4] = organism: Rattus norvegicus; assay: Maximum contractile response of thoracic aorta in albino Wistar rat in the presence of human urotensin 2 after 30 min; format: functional; conditions: 0.5 h
In short: as §1, with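 “Thoracic aorta from male albino Wistar rats (275–350 g), decapitated under ether anesthesia, was cut into paired strips in oxygenated Krebs–Henseleit and recorded isotonically under 5 mN load. The control” for “The control”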

Row | Ki [1] | Structure (SMILES) | Emax [4] | further results
1 | 1.26 nM (antagonist) | CC(C)[C@H](NC(=O)[C@@H]1CSSC[C@H](NC(=O)[C@@H](N)CC(=O)O)C(=O)N[C@@H](Cc2ccccc2)C(=O)N[C@H](Cc2c[nH]c3ccccc23)C(=O)N[C@@H](CCCCN)C(=O)N[C@@H](Cc2ccc(O)cc2)C(=O)N1)C(=O)O [listing 1 of 2 here] |  | EC50 [2]: 63.1 nM
2 |  | CC(C)[C@H](NC(=O)[C@@H]1CSSC[C@H](NC(=O)[C@@H](N)CC(=O)O)C(=O)N[C@@H](Cc2ccccc2)C(=O)N[C@@H](Cc2c[nH]c3ccccc23)C(=O)N[C@@H](CCCCN)C(=O)N[C@@H](Cc2ccc(O)cc2)C(=O)N1)C(=O)O [listing 1 of 2 here] |  | EC50 [2]: 2.51 nM
3 |  | CC(C)[C@H](NC(=O)[C@@H]1CSSC(C)(C)[C@@H](NC(=O)[C@@H](N)CC(=O)O)C(=O)N[C@@H](Cc2ccccc2)C(=O)N[C@H](Cc2c[nH]c3ccccc23)C(=O)N[C@@H](CCCN)C(=O)N[C@@H](Cc2ccc(O)cc2)C(=O)N1)C(=O)O |  | Activity [2]: inactive
4 | 10 nM (antagonist) | CC(C)[C@H](NC(=O)[C@@H]1CSSC[C@H](NC(=O)[C@@H](N)CC(=O)O)C(=O)N[C@@H](Cc2ccccc2)C(=O)N[C@@H](Cc2c[nH]c3ccccc23)C(=O)N[C@@H](CCCN)C(=O)N[C@@H](Cc2ccc(O)cc2)C(=O)N1)C(=O)O [listing 1 of 2 here] |  | Kb [3]: 50.1 nM (antagonist)
5 |  | CC(C)[C@H](NC(=O)[C@@H]1CSSC(C)(C)[C@H](NC(=O)[C@@H](N)CC(=O)O)C(=O)N[C@@H](Cc2ccccc2)C(=O)N[C@@H](Cc2c[nH]c3ccccc23)C(=O)N[C@@H](CCCCN)C(=O)N[C@@H](Cc2ccc(O)cc2)C(=O)N1)C(=O)O [listing 1 of 2 here] |  | EC50 [2]: 0.251 nM
6 | 1.26 nM (antagonist) | CC(C)[C@H](NC(=O)[C@@H]1CSSC(C)(C)[C@H](NC(=O)[C@@H](N)CC(=O)O)C(=O)N[C@@H](Cc2ccccc2)C(=O)N[C@H](Cc2c[nH]c3ccccc23)C(=O)N[C@@H](CCCCN)C(=O)N[C@@H](Cc2ccc(O)cc2)C(=O)N1)C(=O)O [listing 1 of 2 here] |  | EC50 [2]: 63.1 nM
7 |  | CC(C)[C@H](NC(=O)[C@@H]1CSSC(C)(C)[C@H](NC(=O)[C@@H](N)CC(=O)O)C(=O)N[C@@H](Cc2ccccc2)C(=O)N[C@H](Cc2c[nH]c3ccccc23)C(=O)N[C@@H](CCCCN)C(=O)N[C@@H](Cc2ccc(O)cc2)C(=O)N1)C(=O)O [listing 2 of 2 here] | 33% | 
8 |  | CC(C)[C@H](NC(=O)[C@@H]1CSSC[C@H](NC(=O)[C@H](CC(=O)O)NC(=O)[C@@H]2CCCN2C(=O)[C@@H](NC(=O)[C@@H](N)CCC(=O)O)[C@@H](C)O)C(=O)N[C@@H](Cc2ccccc2)C(=O)N[C@@H](Cc2c[nH]c3ccccc23)C(=O)N[C@@H](CCCCN)C(=O)N[C@@H](Cc2ccc(O)cc2)C(=O)N1)C(=O)O [HUMAN UROTENSIN II] | 100% | EC50 [2]: 5.01 nM
9 |  | CC(C)[C@H](NC(=O)[C@@H]1CSSC(C)(C)[C@@H](NC(=O)[C@@H](N)CC(=O)O)C(=O)N[C@@H](Cc2ccccc2)C(=O)N[C@H](Cc2c[nH]c3ccccc23)C(=O)N[C@H](CCCN)C(=O)N[C@@H](Cc2ccc(O)cc2)C(=O)N1)C(=O)O |  | Activity ([2]; filed as partial agonist): Partial agonist
10 |  | CC(C)[C@H](NC(=O)[C@@H]1CSSC(C)(C)[C@H](NC(=O)[C@@H](N)CC(=O)O)C(=O)N[C@@H](Cc2ccccc2)C(=O)N[C@@H](Cc2c[nH]c3ccccc23)C(=O)N[C@@H](CCCN)C(=O)N[C@@H](Cc2ccc(O)cc2)C(=O)N1)C(=O)O [listing 1 of 2 here] | 22% | 
11 |  | CC(C)[C@H](NC(=O)[C@@H]1CSSC[C@@H](NC(=O)[C@@H](N)CC(=O)O)C(=O)N[C@@H](Cc2ccccc2)C(=O)N[C@H](Cc2c[nH]c3ccccc23)C(=O)N[C@@H](CCCN)C(=O)N[C@@H](Cc2ccc(O)cc2)C(=O)N1)C(=O)O |  | Activity [2]: inactive
12 |  | CC(C)[C@H](NC(=O)[C@@H]1CSSC[C@H](NC(=O)[C@@H](N)CC(=O)O)C(=O)N[C@@H](Cc2ccccc2)C(=O)N[C@@H](Cc2c[nH]c3ccccc23)C(=O)N[C@@H](CCCN)C(=O)N[C@@H](Cc2ccc(O)cc2)C(=O)N1)C(=O)O [listing 2 of 2 here] | 36% | 
13 |  | CC(C)[C@H](NC(=O)[C@@H]1CSSC[C@@H](NC(=O)[C@@H](N)CC(=O)O)C(=O)N[C@@H](Cc2ccccc2)C(=O)N[C@@H](Cc2c[nH]c3ccccc23)C(=O)N[C@@H](CCCN)C(=O)N[C@@H](Cc2ccc(O)cc2)C(=O)N1)C(=O)O |  | Activity ([2]; filed as partial agonist): Partial agonist
14 |  | CC(C)[C@H](NC(=O)[C@@H]1CSSC[C@H](NC(=O)[C@@H](N)CC(=O)O)C(=O)N[C@@H](Cc2ccccc2)C(=O)N[C@@H](Cc2c[nH]c3ccccc23)C(=O)N[C@@H](CCCCN)C(=O)N[C@@H](Cc2ccc(O)cc2)C(=O)N1)C(=O)O [listing 2 of 2 here] | 100% | 
15 | 12.6 nM (antagonist) | CC(C)[C@H](NC(=O)[C@@H]1CSSC[C@H](NC(=O)[C@@H](N)CC(=O)O)C(=O)N[C@@H](Cc2ccccc2)C(=O)N[C@H](Cc2c[nH]c3ccccc23)C(=O)N[C@@H](CCCN)C(=O)N[C@@H](Cc2ccc(O)cc2)C(=O)N1)C(=O)O |  | Kb [3]: 10 nM (antagonist)
16 | 15.8 nM (antagonist) | CC(C)[C@H](NC(=O)[C@@H]1CSSC(C)(C)[C@H](NC(=O)[C@@H](N)CC(=O)O)C(=O)N[C@@H](Cc2ccccc2)C(=O)N[C@@H](Cc2c[nH]c3ccccc23)C(=O)N[C@@H](CCCN)C(=O)N[C@@H](Cc2ccc(O)cc2)C(=O)N1)C(=O)O [listing 2 of 2 here] |  | 
17 |  | CC(C)[C@H](NC(=O)[C@@H]1CSSC[C@H](NC(=O)[C@@H](N)CC(=O)O)C(=O)N[C@@H](Cc2ccccc2)C(=O)N[C@H](Cc2c[nH]c3ccccc23)C(=O)N[C@@H](CCCCN)C(=O)N[C@@H](Cc2ccc(O)cc2)C(=O)N1)C(=O)O [listing 2 of 2 here] | 42% | 
18 |  | CC(C)[C@H](NC(=O)[C@@H]1CSSC(C)(C)[C@H](NC(=O)[C@@H](N)CC(=O)O)C(=O)N[C@@H](Cc2ccccc2)C(=O)N[C@@H](Cc2c[nH]c3ccccc23)C(=O)N[C@@H](CCCCN)C(=O)N[C@@H](Cc2ccc(O)cc2)C(=O)N1)C(=O)O [listing 2 of 2 here] | 97% | 
19 |  | CC(C)[C@H](NC(=O)[C@@H]1CSSC(C)(C)[C@@H](NC(=O)[C@@H](N)CC(=O)O)C(=O)N[C@@H](Cc2ccccc2)C(=O)N[C@@H](Cc2c[nH]c3ccccc23)C(=O)N[C@@H](CCCN)C(=O)N[C@@H](Cc2ccc(O)cc2)C(=O)N1)C(=O)O |  | Activity ([2]; filed as partial agonist): Partial agonist
20 |  | CC(C)[C@H](NC(=O)[C@@H]1CSSC(C)(C)[C@H](NC(=O)[C@@H](N)CC(=O)O)C(=O)N[C@@H](Cc2ccccc2)C(=O)N[C@H](Cc2c[nH]c3ccccc23)C(=O)N[C@H](CCCN)C(=O)N[C@@H](Cc2ccc(O)cc2)C(=O)N1)C(=O)O [listing 1 of 2 here] | 25% | 
21 | 2000 nM (antagonist) | CC(C)[C@H](NC(=O)[C@@H]1CSSC(C)(C)[C@H](NC(=O)[C@@H](N)CC(=O)O)C(=O)N[C@@H](Cc2ccccc2)C(=O)N[C@H](Cc2c[nH]c3ccccc23)C(=O)N[C@@H](CCCN)C(=O)N[C@@H](Cc2ccc(O)cc2)C(=O)N1)C(=O)O |  | Activity [2]: inactive
22 | 398 nM (antagonist) | CC(C)[C@H](NC(=O)[C@@H]1CSSC(C)(C)[C@H](NC(=O)[C@@H](N)CC(=O)O)C(=O)N[C@@H](Cc2ccccc2)C(=O)N[C@H](Cc2c[nH]c3ccccc23)C(=O)N[C@H](CCCN)C(=O)N[C@@H](Cc2ccc(O)cc2)C(=O)N1)C(=O)O [listing 2 of 2 here] |  | 

From ChEMBL document CHEMBL1139480, “Urotensin-II receptor ligands. From agonist to antagonist activity” (J Med Chem, 2005)
